Source: ChEMBL document CHEMBL1124065, “Development of a new physicochemical model for brain penetration and its application to the design of centrally acting H2 receptor histamine antagonists” (J Med Chem, 1988)

Legend:
[1] = biological target: Histamine H2 receptor (Cavia porcellus) (UniProt P47747); experiment: In vitro Histamine H2 receptor antagonist activity in the histamine-stimulated guinea pig right atrium; type: functional, tissue-based; conditions: Cardiac atrium
[2] = (§1) Logarithm of partition coefficient of the neutral form of compound given for octanol/water solvent system; type: physicochemical
How it was run: (§2)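 Shake-flask partitioning at 37 °C in 1-octanol/water and cyclohexane/water, with buffer salts setting aqueous pH. Aqueous-phase compound concentration was read spectrophotometrically before and after partitioning. Neutral-form log P was calculated from eq 1 using the measured log P at a stated pH and the pKa.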

[3] = Log (Cbrain/Cblood) in rats; conditions: rat
[4] = Delta logPoct-cyc; type: ADME; conditions: octanol/water; how it was run: as §2
[5] = Log of (Cbrain/Cblood) in rats; conditions: rat
[6] = Change in logarithm of partition coefficient of the compound; type: physicochemical; conditions: octanol/water
How it was run: as §2, with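 “pKa. Values are means of ≥2 determinations. Δlog P = log P(octanol) − log P(cyclohexane).” for “pKa.”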

[7] = Partition coefficient (Log Pn, neutral form, cyclohexane/water); type: ADME
How it was run: as §2, with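 “pKa. Values are means of ≥2 determinations. Δlog P = log P(octanol) − log P(cyclohexane).” for “pKa.”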

[8] = Logarithm of partition coefficient of the neutral form of compound given for […]/water solvent system; type: physicochemical; conditions: octanol/water
[9] = as §1; type: physicochemical; remark: listed apart in the source
How it was run: as §2, with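 “pKa. Values are means of ≥2 determinations. Δlog P = log P(octanol) − log P(cyclohexane).” for “pKa.”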

Histamine H2 receptor (Cavia porcellus), sequence (P47747 whole entry): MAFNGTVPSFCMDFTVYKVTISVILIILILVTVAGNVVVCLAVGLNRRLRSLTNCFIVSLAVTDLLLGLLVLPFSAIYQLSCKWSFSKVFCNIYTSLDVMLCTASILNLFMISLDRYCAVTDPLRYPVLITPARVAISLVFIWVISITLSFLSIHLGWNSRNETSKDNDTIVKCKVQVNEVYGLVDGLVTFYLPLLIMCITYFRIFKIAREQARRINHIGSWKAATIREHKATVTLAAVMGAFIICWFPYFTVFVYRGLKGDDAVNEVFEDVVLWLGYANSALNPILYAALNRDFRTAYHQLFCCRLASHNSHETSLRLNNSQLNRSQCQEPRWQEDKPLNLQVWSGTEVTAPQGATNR

| -Log KB [1] | logP [2] | Kp ([5]; in vivo) | delta Log P [6] | Log Pn [7] | further results | Compound |
| --- | --- | --- | --- | --- | --- | --- |
| 7.31 | 1.04 | – | – | – | – | Cc1[nH]cnc1CSCCNc1[nH]ccc1[N+](=O)[O-] |
| 5.59 | – | – | – | – | Kp ([3]; brain and blood): 0.0676 | CN(C)c1cc(-c2n[nH]c(N)n2)ccn1 |
| 4.67 | – | – | – | – | – | CS(=O)(=O)NCCCOc1cccc(CN2CCCCC2)c1 |
| – | 4.57 | – | – | – | delta logP [4]: 4.1 | CN(C)Cc1ccc(CSCCNc2ncc(Cc3ccc4ccccc4c3)c(O)n2)o1 |
| 6.21 | – | – | – | – | – | c1cc(CN2CCCCC2)cc(OCCCNc2ccc3ccccc3n2)c1 |
| 5.93 | – | – | – | – | – | N=C(N)Nc1nc(-c2ccccc2)cs1 |
| < 4.3 | – | – | – | – | – | FC(F)(F)CNCCCOc1cccc(CN2CCCCC2)c1 |
| 7.79 | 2.15 | 0.346 | 1.93 | 0.22 | Kp ([3]; in vivo): 0.347 | CC(=O)NCCCOc1cccc(CN2CCCCC2)c1 |
| – | 2.78 | – | – | 1.31 | – | OCCCOc1cccc(CN2CCCCC2)c1 |
| 6.84 | 2.79 | – | 3.46 | -0.67 | – | O=[N+]([O-])c1cc[nH]c1NCCSCc1nccc2ccccc12 |
| – | 0.6 | – | – | – | – | CNC(=NCCSCc1csc(N=C(N)N)n1)NC#N [TIOTIDINE] |
| < 4.3 | – | – | – | – | – | CN(C)Cc1ccc(-c2ccc(Nc3[nH]ccc3[N+](=O)[O-])cc2)o1 |
| 6.09 | 4.29 | 4.85 | 1.06 | 3.23 | Kp ([3]; in vivo): 4.9 | c1ccc(NCCCOc2cccc(CN3CCCCC3)c2)nc1 |
| 7.36 | – | 0.018 | – | – | Kp ([3]; in vivo): 0.0269 | CC(=O)Nc1cccc(-c2csc(N=C(N)N)n2)c1 |
| 6.5 | 1.98 | 0.00753 | – | – | Kp ([3]; in vivo): 0.00708 | CC/N=C(\NC#N)NCCSCc1ncccc1Br |
| 7.79 | 3.97 | 0.58 | 1.79 | 2.18 | Kp ([3]; in vivo): 0.575 | O=C(NCCCOc1cccc(CN2CCCCC2)c1)c1ccccc1 |
| < 4.8 | – | – | – | – | – | O=S(=O)(NCCCOc1cccc(CN2CCCCC2)c1)c1ccccc1 |
| 7.91 | 2.33 | – | 3.81 | -1.48 | Kp ([5]; brain and blood): 0.0884; Kp ([3]; brain and blood): 0.0871; Log Pn [8]: 2.64 | Cc1ccc(Cc2c[nH]c(NCCSCc3ccc(CN(C)C)o3)nc2=O)cn1 [LUPITIDINE] |
| – | – | – | – | – | delta logP [4]: 5.18; logP [9]: 2.58 | COc1cccnc1CCCCNc1ncc(Cc2ccc(C)nc2)c(=O)[nH]1 [ICOTIDINE] |
| < 4.9 | – | – | – | – | – | CC(NCCCOc1cccc(CN2CCCCC2)c1)=C(C#N)C#N |
| – | 3.3 | – | – | – | delta logP [4]: 0.71 | COc1ccc(CN(CCN(C)C)c2ccccn2)cc1 [PYRILAMINE] |

| -Log KB [1] | logP [2] | Kp ([5]; in vivo) | delta Log P [6] | Log Pn [7] | further results | Compound |
| --- | --- | --- | --- | --- | --- | --- |
| 7.33 | 1.41 | – | 4.6 | -3.19 | Kp ([5]; brain and blood): 0.0705; Kp ([3]; brain and blood): 0.0708 | N=C(N)Nc1nc(-c2cccc(N)c2)cs1 |
| 6.6 | – | 0.454 | – | – | Kp ([3]; in vivo): 0.525 | CN(C)Cc1ccnc(-c2cccc(Nc3[nH]ccc3[N+](=O)[O-])c2)c1 |
| – | – | – | – | – | delta logP [4]: 2.44 | Clc1cccc(Cl)c1N=C1NCCN1 [CLONIDINE] |
| 7.35 | 3.65 | 0.184 | 2.54 | 1.11 | Kp ([3]; in vivo): 0.186 | CN(C)Cc1ccc(CSCCNc2[nH]cc(Cc3ccccc3)c2[N+](=O)[O-])o1 |
| 6.7 | – | 0.18 | – | – | – | O=[N+]([O-])c1cc[nH]c1NCCSCc1ccccn1 |
| – | 2.64 | – | 3.92 | -1.28 | Kp ([5]; brain and blood): 0.66; Kp ([3]; brain and blood): 0.661 | NC(N)=Nc1nc(-c2ccccc2)cs1 |
| 7.19 | – | 1.42 | – | – | – | c1cc(CN2CCCCC2)cc(OCCCNc2nc3ccccc3o2)c1 |
| 6.97 | – | – | – | – | Kp ([5]; brain and blood): 0.724; Kp ([3]; brain and blood): 0.759 | O=[N+]([O-])c1c(Cc2ccccc2)c[nH]c1NCCSCc1ccccn1 |
| 6.63 | 1.64 | – | 3.12 | -1.48 | Kp ([5]; brain and blood): 0.0652; Kp ([3]; brain and blood): 0.0759 | CN(C)Cc1ccc(CSCCNc2[nH]ccc2[N+](=O)[O-])o1 |
| 7.46 | – | 1.38 | 1.69 | 3.72 | – | c1cc(CN2CCCCC2)cc(OCCCNc2nc3ccccc3s2)c1 [ZOLANTIDINE] |
| 5.7 | – | – | – | – | – | c1ccc(NCCCOc2cccc(CN3CCCCC3)c2)cc1 |
| < 3.8 | – | – | – | – | – | CN(C)Cc1ccc(-c2cccc(CNc3[nH]ccc3[N+](=O)[O-])c2)o1 |
| 6.27 | – | 0.873 | 4.03 | -2.79 | Kp ([3]; in vivo): 0.912 | Cc1csc(N=C(N)N)n1 |
| < 3.8 | – | – | – | – | – | CN(C)c1cccc(-c2csc(NC(=N)N)n2)c1 |
| 7.24 | 1.75 | – | 3.09 | -1.34 | Kp ([5]; brain and blood): 0.214; Kp ([3]; brain and blood): 0.214 | O=[N+]([O-])c1cc[nH]c1NCCSCc1ncccc1Br |
| 7.41 | – | 1.98 | – | – | Kp ([3]; in vivo): 2.75 | c1cc(CN2CCCCC2)cc(OCCCNc2nccs2)c1 |
| 6.02 | 3.1 | – | 2.88 | 0.22 | Kp ([5]; brain and blood): 0.545; Kp ([3]; brain and blood): 0.537 | CN(C)Cc1ccc(-c2cccc(Nc3[nH]ccc3[N+](=O)[O-])c2)o1 |
| 5.19 | – | – | – | – | – | NCCCOc1cccc(CN2CCCCC2)c1 |
| 7.84 | – | – | 4.26 | -2.66 | Kp ([5]; brain and blood): 0.0293; Kp ([3]; brain and blood): 0.0288 | C/N=C(\NC#N)Nc1cccc(-c2csc(N=C(N)N)n2)c1 |
| 7.05 | 0.27 | 0.0586 | – | < -3 | Kp ([3]; in vivo): 0.0589 | CN/C(=C\[N+](=O)[O-])NCCSCc1ccc(CN(C)C)o1 [RANITIDINE] |
